Key:
[1] = species on record: Cavia porcellus; assay: Compound was tested for calcium channel agonistic activity, causing a 50% increase of the maximum contractile response on guinea pig left atrium.; format: functional, Cardiac atrium
Summary of the method: (§1)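 Guinea pig left atrium (GPLA) preparation exposed to increasing test compound concentrations. […] Number of experiments varies per compound. For weak responders, percent increase in contractile force recorded at individual concentrations.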

[2] = species on record: Cavia porcellus; assay: Inhibition of carbachol-induced tonic contractile response in guinea pig ileal longitudinal smooth muscle; format: functional
Summary of the method: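 Guinea pig ileal longitudinal smooth muscle contracted by the muscarinic agonist carbachol (1.6 × 10⁻⁷ M). Slow, Ca²⁺-dependent tonic component measured. […] Reported ± SEM, n = 3.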

[3] = species on record: Cavia porcellus; assay: Calcium channel agonist activity causing a 50% increase in maximum contractile response on guinea pig left atrium; No effect; format: functional, Cardiac atrium; summary of the method: as §1
[4] = species on record: Cavia porcellus; assay: Calcium channel agonist activity causing a 50% increase in maximum contractile response on guinea pig left atrium; 'c' means Weak agonist; format: functional, Cardiac atrium; summary of the method: as §1
[5] = Cavia porcellus, Cardiac atrium

| SMILES | EC50 [1, 5] [µM] | other results |
| --- | --- | --- |
| CC1=NC(C)=C([N+](=O)[O-])C(c2ccncc2)/C1=C(\O)OCC(C)C (configuration not stated) | 8.51 | – |
| COCCO/C(O)=C1\C(C)=NC(C)=C([N+](=O)[O-])C1c1ccccn1 (configuration not stated) | 9.7 | IC50 ([2]; Cavia porcellus): 94700 nM |
| CC1=NC(C)=C([N+](=O)[O-])C(c2ccccn2)/C1=C(\O)OC1CCCCC1 (stereo in doubt; 14a) | – | EC50 [1]: 3.7 µM; IC50 [2]: 842 nM |
| CO/C(O)=C1\C(C)=NC(C)=C([N+](=O)[O-])C1c1ccccn1 (configuration not stated) | – | EC50 [3]: Not Active; IC50 ([2]; Cavia porcellus): 212000 nM |
| CC1=NC(C)=C([N+](=O)[O-])C(c2ccccn2)/C1=C(\O)OC1CCCCC1 (single isomer, unassigned; (-)) | – | IC50 [2]: 74.8 nM; EC50 [4]: Partial agonist |
| CC1=NC(C)=C([N+](=O)[O-])C(c2ccccn2)/C1=C(\O)OC(C)(C)C (configuration not stated) | 1810 | IC50 ([2]; Cavia porcellus): 1930 nM |
| COCCO/C(O)=C1\C(C)=NC(C)=C([N+](=O)[O-])C1c1ccncc1 (configuration not stated) | 37.7 | – |
| CC1=NC(C)=C([N+](=O)[O-])C(c2ccccn2)/C1=C(\O)OCC(C)C (configuration not stated) | 9.1 | IC50 ([2]; Cavia porcellus): 2610 nM |
| CC1=NC(C)=C([N+](=O)[O-])C(c2ccccn2)/C1=C(\O)OC1CCCC1 (configuration not stated) | 19.8 | IC50 ([2]; Cavia porcellus): 450 nM |
| CC1=NC(C)=C([N+](=O)[O-])C(c2ccncc2)/C1=C(\O)OC(C)(C)C (configuration not stated) | 2.82 | – |
| CC1=NC(C)=C([N+](=O)[O-])C(c2ccncc2)/C1=C(\O)OC1CCCC1 (configuration not stated) | 4.25 | – |
| CC1=NC(C)=C([N+](=O)[O-])C(c2ccccn2)/C1=C(\O)OC1CCCCC1 (single isomer, unassigned; (+)) | – | EC50 [1]: 8.45 µM; IC50 [2]: 5270 nM |
| CC1=NC(C)=C([N+](=O)[O-])C(c2ccncc2)/C1=C(\O)OC1CCCCC1 (configuration not stated) | 4.94 | – |

The next lines start with results.

| EC50 [1, 5] [µM] | SMILES | other results |
| --- | --- | --- |
| 8.84 | CCO/C(O)=C1\C(C)=NC(C)=C([N+](=O)[O-])C1c1cccnc1 (configuration not stated) | – |
| 22.8 | CCO/C(O)=C1\C(C)=NC(C)=C([N+](=O)[O-])C1c1ccccn1 (configuration not stated) | IC50 ([2]; Cavia porcellus): 5000 nM |
| 1.74 | CC1=NC(C)=C([N+](=O)[O-])C(c2cccnc2)/C1=C(\O)OCC(C)C (configuration not stated) | – |
| 49.4 | COCCO/C(O)=C1\C(C)=NC(C)=C([N+](=O)[O-])C1c1cccnc1 (configuration not stated) | – |
| 2.76 | CC1=NC(C)=C([N+](=O)[O-])C(c2cccnc2)/C1=C(\O)OC1CCCCC1 (configuration not stated) | – |
| 70 | CO/C(O)=C1\C(C)=NC(C)=C([N+](=O)[O-])C1c1cccnc1 (configuration not stated) | – |
| 48.5 | CO/C(O)=C1\C(C)=NC(C)=C([N+](=O)[O-])C1c1ccncc1 (configuration not stated) | – |
| 14.6 | CC1=NC(C)=C([N+](=O)[O-])C(c2cccnc2)/C1=C(\O)OC(C)(C)C (configuration not stated) | – |
| 6.46 | CCO/C(O)=C1\C(C)=NC(C)=C([N+](=O)[O-])C1c1ccncc1 (configuration not stated) | – |
| 3.28 | CC1=NC(C)=C([N+](=O)[O-])C(c2cccnc2)/C1=C(\O)OC1CCCC1 (configuration not stated) | – |
